Assay results reported in ChEMBL document CHEMBL1147872, “Syntheses of new tetrasubstituted thiophenes as novel anti-inflammatory agents” (Eur J Med Chem, 2007).
Values after ≈ are worked out from the molar mass of the structure shown. Active and inactive are the calls of the source. The calls are words filed in the database; no cut-off is given here.

Legend:
Format in all cases: functional
[1] = Antioxidant activity assessed as nitric oxide radical scavenging activity at 0.6 ug/ml after 150 mins
Summary of the method: (§1)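 Sodium nitroprusside (10 mmol) in PBS at physiological pH was incubated with sample at 25 °C for 150 min in a 3 ml reaction. Aliquots taken every 30 min were mixed 1:1 with Griess reagent (1% sulphanilamide, 0.1% naphthylethylenediamine in 2% H3PO4), and absorbance was read at 546 nm. Runs were done in triplicate, and % scavenging was calculated against the blank.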

[2] = Antioxidant activity assessed as nitric oxide radical scavenging activity at 0.4 ug/ml after 150 mins; summary of the method: as §1
[3] = Antioxidant activity assessed as nitric oxide radical scavenging activity at 0.2 ug/ml after 150 mins; summary of the method: as §1
[4] = Inhibition of nitric oxide radical scavenging activity; summary of the method: as §1
[5] = Antioxidant activity assessed as nitric oxide radical scavenging activity at 1.0 ug/ml after 150 mins; summary of the method: as §1
[6] = Antioxidant activity assessed as nitric oxide radical scavenging activity at 1.2 ug/ml after 150 mins; summary of the method: as §1
[7] = Antioxidant activity assessed as nitric oxide radical scavenging activity at 0.1 ug/ml after 150 mins; summary of the method: as §1
[8] = Antioxidant activity assessed as nitric oxide radical scavenging activity at 0.8 ug/ml after 150 mins; summary of the method: as §1
Rattus norvegicus [9] = experiment: Antiinflammatory activity in Albino rat assessed as protection against carrageenan-induced hind paw oedema at 100 mg/kg, po after 3 hrs
Summary of the method: (§2)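 Rats (150–250 g, either sex) were fasted 18 h and grouped in sixes. Compounds or standards were given orally as a suspension in 5% DMSO. After 1 h, 0.1 ml of 1% carrageenin was injected subplantar into the right hind paw. Paw volume was read by mercury plethysmometer at once and at 3 h. % protection = 100(1−Vt/Vc) versus vehicle.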

Rattus norvegicus [10] = experiment: Antiinflammatory activity in Albino rat assessed as protection against carrageenan-induced hind paw oedema at 40 mg/kg, po after 3 hrs; summary of the method: as §2
[11] = Antioxidant activity assessed as nitric oxide radical scavenging activity at 10 ug/ml after 150 mins; summary of the method: as §1
[12] = Antioxidant activity assessed as nitric oxide radical scavenging activity at 5 ug/ml after 150 mins; summary of the method: as §1
[13] = Antioxidant activity assessed as nitric oxide radical scavenging activity at 35 ug/ml after 150 mins; summary of the method: as §1
Rattus norvegicus [14] = experiment: Antiinflammatory activity in Albino rat assessed as protection against carrageenan-induced hind paw oedema at 20 mg/kg, po after 3 hrs; summary of the method: as §2
[15] = Antioxidant activity assessed as nitric oxide radical scavenging activity at 25 ug/ml after 150 mins; summary of the method: as §1
Mus musculus = experiment: Analgesic activity in Albino mouse assessed as protection against acetic acid-induced writhing at 10 mg/kg, ip within 30 mins; settings: route intraperitoneal
Summary of the method: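 Mice (20–25 g, either sex) starved 16 h, six per group, given 10 mg/kg i.p.; vehicle control received 1% DMSO at 0.5 ml/100 g. After 1 h, 0.1 ml of 3% acetic acid was given. Writhes were counted over 30 min, and the group mean was expressed as % inhibition versus control. Student's t-test was used.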

[16] = Antioxidant activity assessed as nitric oxide radical scavenging activity at 30 ug/ml after 150 mins; summary of the method: as §1
Rattus norvegicus [17] = experiment: Antiinflammatory activity in Albino rat assessed as protection against carrageenan-induced hind paw oedema at 10 mg/kg, po after 3 hrs; summary of the method: as §2
[18] = Antioxidant activity assessed as nitric oxide radical scavenging activity at 20 ug/ml after 150 mins; summary of the method: as §1
[19] = Antioxidant activity assessed as nitric oxide radical scavenging activity at 15 ug/ml after 150 mins; summary of the method: as §1

| Compound | IC50 [4] [µg/mL] | Activity (Rattus norvegicus [10]) [%] | Activity [11] | Activity [12] | Activity [13] | Activity (Rattus norvegicus [14]) [%] | Activity [15] | Activity (Mus musculus) [%] | Activity [16] | Activity (Rattus norvegicus [17]) [%] | Activity [18] | Activity [19] | also measured |
| --- | --- | --- | --- | --- | --- | --- | --- | --- | --- | --- | --- | --- | --- |
| Cc1cccc(Nc2ccccc2C(=O)O)c1C [MEFENAMIC ACID] |  |  |  |  |  |  |  |  |  |  |  |  | Activity (Rattus norvegicus [9]): 39% |
| Cc1ccc(Nc2sc(C(=O)c3ccc(C)cc3)c(C)c2C(=O)O)cc1 |  | 38 | inactive | inactive | inactive | 38 | inactive | 18 | inactive | 35 | inactive | inactive | Activity [4]: inactive |
| COC(=O)c1c(Nc2ccccc2)sc(C(=O)c2ccc(OC)cc2)c1C | 30.08 (≈ 78.9 µM) | 73 | 18% | 13.3% | 63% | 70 | 36.9% | 55 | 48.1% | 69 | 32.4% | 28.6% |  |

More lines, main results first:

| IC50 [4] [µg/mL] | Compound | Activity (Rattus norvegicus [10]) [%] | Activity [11] | Activity [12] | Activity [13] | Activity (Rattus norvegicus [14]) [%] | Activity [15] | Activity (Mus musculus) [%] | Activity [16] | Activity (Rattus norvegicus [17]) [%] | Activity [18] | Activity [19] | also measured |
| --- | --- | --- | --- | --- | --- | --- | --- | --- | --- | --- | --- | --- | --- |
| 0.52 (≈ 2.95 µM) | O=C1O[C@H]([C@@H](O)CO)C(O)=C1O [ASCORBIC ACID] |  |  |  |  |  |  |  |  |  |  |  | Activity [1]: 39.3%; Activity [2]: 29.5%; Activity [3]: 11.5%; Activity [5]: 58.3%; Activity [6]: 70.2%; Activity [7]: 2.98%; Activity [8]: 41.6% |
| 25.2 (≈ 68.6 µM) | COc1ccc(C(=O)c2sc(Nc3ccccc3)c(C(=O)O)c2C)cc1 | 70 | 24.7% | 19.6% | 61.2% | 80 | 52.6% | 30 | 59.5% | 79 | 41.2% | 36.5% |  |
| 171.43 (≈ 469 µM) | COC(=O)c1c(Nc2ccccc2)sc(C(=O)c2ccc(C)cc2)c1C | 53 | 3.16% | 2.08% | 10.2% | 49 | 8.16% | 27 | 9.35% | 43 | 6.06% | 4.59% |  |
